Measurements as given in publication PMC10496428 (ACS Infectious Diseases, 2023).

Legend:
[1] = system: P. falciparum Nluc trophozoite-stage parasites; experiment: Protein secretion and export; format: cell-based, Plasmodium falciparum; conditions: 5 h treatment; brefeldin A 5 μg/mL, torin 2 10 nM, M-797 4.8 μM, OGHL250 3.1 μM, WEHI-518 200 nM, C3 1.2 μM, KDU731 300 nM
Outline: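 Nluc-exporting P. falciparum, synchronized with 5% sorbitol and Percoll, grown in human RBCs at 37 °C under 1% O2/5% CO2; trophozoites at 20–24 hpi treated 5 h with test compound (0.1% DMSO vehicle). Cells differentially lysed to release RBC only, RBC plus PV, or all compartments, and Nluc signal measured in each fraction. Three biological replicates of three technical replicates.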

[2] = system: P. falciparum Hyp1-Nluc late schizonts; experiment: 4 h egress assay; format: cell-based, Plasmodium falciparum; conditions: for 4-Hour Egress EC50: dilution series, DNI = did not inhibit
Outline: (§1)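 Hyp1-Nluc 3D7 parasites were sorbitol-synchronised, grown to late schizonts and isolated on a 67% Percoll gradient. They were given a 4 h window to egress and invade RBCs in test compound, either at 10× growth EC50 or as a dilution series. Egress was read as Nluc in harvested medium with NanoGlo substrate. Background controls were subtracted from egress and invasion values, then normalised to 0.1% DMSO. Three biological replicates were run, with SD.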

[3] = system: P. falciparum purified merozoites (Nluc parasites); experiment: Invasion inhibition assay with purified merozoites; format: cell-based, Plasmodium falciparum; conditions: heparin 100 μg/mL, C1 4 μM, chloroquine 75 nM
Outline: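 Purified Nluc merozoites were exposed to test compound for 30 min. Compound was then removed and newly invaded parasites grown for 24 h before Nluc quantification. Controls were heparin (100 μg/mL), C1 (4 μM) and chloroquine (75 nM). Values are relative to DMSO, with three biological replicates.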

[4] = system: P. falciparum Hyp1-Nluc parasites; experiment: 4 h invasion / early ring-stage development assay; format: cell-based, Plasmodium falciparum; conditions: 4 h treatment at 10× EC50 for growth; for Invasion / early ring-stage development normalized to 0.1% DMSO: then 24 h growth without compound
Outline: as §1

[5] = system: MMV390048 resistant Dd2 with S743T mutation in PI4KIIIB; experiment: 72 h growth assay, [3H]-hypoxanthine incorporation; format: cell-based, Plasmodium falciparum; conditions: 3H-hypoxanthine incorporation assay
Outline: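 This was a modified [3H]-hypoxanthine incorporation assay over 72 h. It compared parental Dd2 with an MMV390048-resistant Dd2 line carrying PI4KIIIB S743T.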

Nluc = Nluc counter screen on parasite lysates; format: biochemical; conditions: 10x EC50 of growth, 10 min at 37 °C
Outline: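 Hyp1-Nluc schizonts at 1% haematocrit and 1–2% parasitaemia were lysed in 1x NanoGlo buffer. Lysates were added to test compound and incubated 10 min at 37 °C. Nluc activity was read by furimazine bioluminescence and normalised to 0.1% DMSO.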

## Nc1ccc(-c2ccc3ncc4ccc(=O)n(-c5cccc(C(F)(F)F)c5)c4c3c2)cn1 [torin 2]
[1]
  Export of Nluc reporter into the RBC compartment relative to DMSO: significantly reduced export into the RBC compartment

## CN1CCC(c2cc(-c3ccncc3)c(-c3ccc(F)cc3)[nH]2)CC1 [Compound C1, 4-[2-(4-fluorphenyl)-5-(1-methylpiperidine-4-yl)-1H-pyrrol-3-yl]pyridine]
[2]; OGHL compounds at 10× EC50 of growth
  Egress over a 4 h window, compared to 0.1% DMSO control normalized to 100%: 38%
[3]
  Invasion of purified merozoites relative to 0.1% DMSO (controls): directly inhibited merozoite invasion

## CNS(=O)(=O)c1ccccc1Nc1nc(Nc2ccc(N3CCOCC3)cc2OC)ncc1Br [OGHL134, Brc1c(nc(nc1)Nc2c(cc(cc2)N3CCOCC3)OC)Nc4c(cccc4)S(=O)(=O)NC]
[4]
  Invasion inhibition normalized to 0.1% DMSO: < 50%
  Invasion / early ring-stage development normalized to 0.1% DMSO: borderline

## CCN(CC)CCCC(C)Nc1ccnc2cc(Cl)ccc12 (stereo not shown) [chloroquine]
[3]
  Invasion of purified merozoites relative to 0.1% DMSO (controls): had no effect on invasion

## COc1ccc(CNc2nc(-c3ccc(C(=O)O)nc3)nc3sc4c(c23)CCCC4)cc1Cl [OGHL121, Clc1c(ccc(c1)CNc2nc(nc3sc4c(c32)CCCC4)-c5cnc(cc5)C(=O)O)OC]
[4]
  Invasion inhibition normalized to 0.1% DMSO: < 50%
  Invasion / early ring-stage development normalized to 0.1% DMSO: borderline

## C[C@H]1CCC/C=C/[C@@H]2C[C@H](O)C[C@H]2[C@H](O)/C=C/C(=O)O1 [brefeldin A]
[1]
  Export of Nluc reporter into the RBC compartment relative to DMSO: significantly reduced export into the RBC compartment

## COc1ccc(-c2c(C)nn3c(N)c(C#N)cnc23)cc1OC [Compound M-797]
[1]
  Export of Nluc reporter into the RBC compartment relative to DMSO: significantly reduced export into the RBC compartment
[5]
  fold resistance of S743T parasites compared to parental Dd2: 2 fold
[2]
  4-Hour Egress EC50: did not block egress

## CN(C(=O)c1ccn2ncc(-c3ccc(C(N)=O)cc3)c2c1)c1ccc(C#N)cn1 [KDU731]
[1]
  Export of Nluc reporter into the RBC compartment relative to DMSO: reduced protein export into the RBC compartment

## COc1cc(OC)c(CCNC(=O)c2cn3cc(-c4cc(OCC(=O)O)ccc4OC)nc3s2)c(OC)c1 [OGHL239, s1c3n(cc1C(=O)NCCc2c(cc(cc2OC)OC)OC)cc(n3)-c4c(ccc(c4)OCC(=O)O)OC]
Nluc
  direct inhibition of Nluc activity in parasite lysates: strongly inhibit Nluc activity

## COc1cc(C(=O)N(C)C)ccc1-c1cc2nccc(-c3ccc4ccncc4c3)c2o1 [OGHL250, N(C)(C)C(=O)c1cc(c(cc1)-c5oc2c(nccc2-c4cc3cnccc3cc4)c5)OC]
[1]
  Export of Nluc reporter into the RBC compartment relative to DMSO: did not significantly reduce export
[2]
  4-Hour Egress EC50: did not inhibit parasite egress

## Cn1cc(-c2cnc3[nH]cc(-c4cn(Cc5cccc(F)c5F)nn4)c3c2)cn1 [OGHL169, Fc1c(cccc1Cn2nnc(c2)-c3c[nH]c4ncc(cc43)-c5cn(nc5)C)F]
[4]
  Invasion inhibition normalized to 0.1% DMSO: < 50%
  Invasion / early ring-stage development normalized to 0.1% DMSO: < 50%

## heparin
[4]
  Invasion / early ring-stage development normalized to 0.1% DMSO: almost complete invasion inhibition
